Usually Ki stands for the dissociation constant of the complex between target and ligand, obtained from inhibition or displacement. Usually EC90 stands for the concentration needed for an effect of 90%.

The nature of test [1]: Binding affinity to HCV NS3 protease by spectrophotometry. Details: species or system Hepacivirus hominis. The method in brief: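 Continuous assay with NS4A-tethered single-chain NS3 serine protease, read out chromogenically. Affinity reported as Ki*.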
A further test has as its system Hepatitis C virus. Kind of test: Antiviral activity against HCV RNA replication in human hepatoma cells by replicon assay. The test is classed as functional, organism-based, Hepacivirus hominis. A general note: Replicon systems follow genome replication, usually without infectious particles.
The nature of test [2]: Selectivity for HCV NS3 protease over human neutrophil elastase.

On to `CC(C)(C)OC(=O)N[C@H]1CS(=O)(=O)CCCCCCC[C@@H](C(=O)C(=O)NC2CC2)NC(=O)[C@@H]2[C@@H]3[C@H](CN2C1=O)C3(C)C`, for which, in test [1], the Ki was 670 nM.

As to `C=CCNC(=O)C(=O)[C@@H]1CCCCCCCCC[C@H](NC(=O)OC(C)(C)C)C(=O)N2C[C@H]3[C@@H]([C@H]2C(=O)N1)C3(C)C`, in test [1], the Ki was 36 nM.

In the case of `C=CCNC(=O)C(=O)[C@@H]1CCCCCCCOC[C@H](NC(=O)N[C@H](CN2CCCCC2=O)C(C)(C)C)C(=O)N2C[C@H]3[C@@H]([C@H]2C(=O)N1)C3(C)C`, the Ki in test [1] came out at 21 nM. In addition, the EC90 with Hepatitis C virus (read-out: EC90) stood at 160 nM. Further, in test [2], the Ratio came to 160.

The molecule `C=CCNC(=O)C(=O)[C@@H]1CCCCCCCO[C@@H](C)[C@H](NC(=O)N[C@H](CN2CCC(C)(C)CC2=O)C(C)(C)C)C(=O)N2C[C@H]3[C@@H]([C@H]2C(=O)N1)C3(C)C` showed an inhibitory constant (Ki) in test [1] of 8 nM. Besides, in the test on Hepatitis C virus (read-out: EC90), the EC90 turned out to be 60 nM. For the same molecule, the Ratio in test [2] was 1300.

Consider `C=CCNC(=O)C(=O)[C@@H]1CCCCCCCOC[C@H](NC(=O)N[C@H](CN2C(=O)CC(C)(C)CC2=O)C(C)(C)C)C(=O)N2C[C@H]3[C@@H]([C@H]2C(=O)N1)C3(C)C`, for which the affinity in test [1], expressed as Ki, was 7 nM. Also, the EC90 in the test on Hepatitis C virus (read-out: EC90) stood at 50 nM. In test [2], the Ratio worked out at 300.

Turning to `C=CCNC(=O)C(=O)[C@@H]1CCCCCCCOC[C@H](NC(=O)N[C@H](CN(C)S(=O)(=O)c2cccs2)C(C)(C)C)C(=O)N2C[C@H]3[C@@H]([C@H]2C(=O)N1)C3(C)C`, the affinity in test [1] corresponds to a Ki of 14 nM. Moreover, the EC90 with Hepatitis C virus (read-out: EC90) was found to be 150 nM. Moreover, the Ratio in test [2] amounted to 100.

Consider `C=CCNC(=O)C(=O)[C@@H]1CCCCCCCOC[C@H](NC(=O)N[C@H](C(=O)C2CC2)C2CCCCC2)C(=O)N2C[C@H]3[C@@H]([C@H]2C(=O)N1)C3(C)C`, for which affinity in test [1] was put at a Ki of 160 nM. For the same molecule, the Ratio in test [2] was found to be 9.

On to `C=CCNC(=O)C(=O)[C@@H]1CCCCCCCOC[C@H](NC(=O)N[C@H](CN2CCC(C)(C)CC2=O)C(C)(C)C)C(=O)N2C[C@H]3[C@@H]([C@H]2C(=O)N1)C3(C)C`, for which the inhibitory constant (Ki) in test [1] was found to be 21 nM. Besides, in the test on Hepatitis C virus (read-out: EC90), the EC90 was 100 nM. Moreover, the Ratio in test [2] is 140.

As for `C=CCNC(=O)C(=O)[C@@H]1CCCCNC(=O)OCCC[C@H](NC(=O)OC(C)(C)C)C(=O)N2C[C@H]3[C@@H]([C@H]2C(=O)N1)C3(C)C`, the affinity in test [1], expressed as Ki, was 660 nM.

As for `C=CCNC(=O)C(=O)[C@@H]1CCCCCCCO[C@@H](C)[C@H](NC(=O)N[C@H](CN2C(=O)C3CCC(C3)C2=O)C(C)(C)C)C(=O)N2C[C@H]3[C@@H]([C@H]2C(=O)N1)C3(C)C`, the affinity in test [1] corresponds to a Ki of 3 nM. Further, the EC90 in the test with Hepatitis C virus (read-out: EC90) amounted to 30 nM. Besides, the Ratio in test [2] worked out at 2800.

In test [1], `C=CCNC(=O)C(=O)[C@@H]1CCCCCCC(=O)CC[C@H](NC(=O)OC(C)(C)C)C(=O)N2C[C@H]3[C@@H]([C@H]2C(=O)N1)C3(C)C` yielded a Ki of 320 nM.

Molecule `C=CCNC(=O)C(=O)[C@@H]1CCCCCCCOC[C@H](NC=O)C(=O)N2C[C@H]3[C@@H]([C@H]2C(=O)N1)C3(C)C` yielded a Ki in test [1] of 400 nM.

Turning to `C=CCNC(=O)C(=O)[C@@H]1CCCCCCCO[C@@H](C)[C@H](NC(=O)N[C@H](CN2C(=O)CN(C)CC2=O)C(C)(C)C)C(=O)N2C[C@H]3[C@@H]([C@H]2C(=O)N1)C3(C)C`, the Ki in test [1] came out at 6 nM. For the same molecule, in the test on Hepatitis C virus (read-out: EC90), the EC90 turned out to be 60 nM. Moreover, the Ratio in test [2] is 1100.

In the case of `C=CCNC(=O)C(=O)[C@@H]1CCCCCCCOC[C@H](NC(=O)N[C@H](CN2C(=O)CN(C)CC2=O)C(C)(C)C)C(=O)N2C[C@H]3[C@@H]([C@H]2C(=O)N1)C3(C)C`, in test [1], the affinity, expressed as Ki, was 15 nM. In addition, in the test with Hepatitis C virus (read-out: EC90), the EC90 came out at 80 nM. In addition, the Ratio in test [2] came out at 300.

Regarding `CC(C)(C)NC(=O)N[C@H](C(=O)N1C[C@H]2[C@@H]([C@H]1C(=O)NC(CC1CCC1)C(=O)C(N)=O)C2(C)C)C(C)(C)C` (some centres undefined) [BOCEPREVIR], the Ki in test [1] came out at 14 nM. Further, the EC90 in the test with Hepatitis C virus (read-out: EC90) stood at 350 nM. Further, the Ratio in test [2] turned out to be 2200.

For `C=CCNC(=O)C(=O)[C@@H]1CCCCCCCOC[C@H](NC(=O)N[C@H](CN2C(=O)C3CCC(C3)C2=O)C(C)(C)C)C(=O)N2C[C@H]3[C@@H]([C@H]2C(=O)N1)C3(C)C`, in test [1], the Ki came to 3 nM. Besides, the EC90 in the test on Hepatitis C virus (read-out: EC90) turned out to be 30 nM. Further, the Ratio in test [2] is 1500.

On to `C=CCNC(=O)C(=O)[C@@H]1CCCCCCCOC[C@H](NC(=O)N[C@H](CN(C)S(=O)(=O)CC)C(C)(C)C)C(=O)N2C[C@H]3[C@@H]([C@H]2C(=O)N1)C3(C)C`, for which, in test [1], the affinity corresponds to a Ki of 18 nM. For the same molecule, the Ratio in test [2] is 350.

`C=CCNC(=O)C(=O)[C@@H]1CCCCCCCOC[C@H](NC(=O)OC(C)(C)C)C(=O)N2C[C@H]3[C@@H]([C@H]2C(=O)N1)C3(C)C` showed a Ki in test [1] of 150 nM.

For the molecule `C=CCNC(=O)C(=O)[C@@H]1CCCCCCCO[C@@H](C)[C@H](NC(=O)N[C@H](CN2C(=O)CC(C)(C)CC2=O)C(C)(C)C)C(=O)N2C[C@H]3[C@@H]([C@H]2C(=O)N1)C3(C)C`, in test [1], the Ki stood at 7 nM. In the test with Hepatitis C virus, this molecule gave a 90% effect concentration (EC90) of 40 nM. In addition, the Ratio in test [2] came out at 1400.

In test [1], `CC(C)(C)OC(=O)N[C@@H]1C(=O)N2C[C@H]3[C@@H]([C@H]2C(=O)N[C@H](C(=O)C(N)=O)CCCCCCCCCC1(C)C)C3(C)C` came in with a Ki of 250 nM.

For the origin of these results see ChEMBL document CHEMBL1143391, “Design, synthesis, and evaluation of oxygen-containing macrocyclic peptidomimetics as inhibitors of HCV NS3 protease” (J Med Chem, 2009).
